Usually IC50 stands for the point on the concentration scale where inhibition reaches its midpoint.

The subject of assay [1] is Trypanosoma brucei rhodesiense. As to the kind of experiment: Inhibitory concentration against Trypanosoma brucei rhodesiense STIB 900 upon incubation at 37 degrees C in 5% CO2 for 72 hours. The conditions noted are these: Trypanosoma brucei, 72 h. It counts as functional, organism-based.
The target in assay [2] is T1, Beta-ketoacyl-ACP-synthase III (Plasmodium falciparum) (UniProt O77078).
T1 sequence (whole entry): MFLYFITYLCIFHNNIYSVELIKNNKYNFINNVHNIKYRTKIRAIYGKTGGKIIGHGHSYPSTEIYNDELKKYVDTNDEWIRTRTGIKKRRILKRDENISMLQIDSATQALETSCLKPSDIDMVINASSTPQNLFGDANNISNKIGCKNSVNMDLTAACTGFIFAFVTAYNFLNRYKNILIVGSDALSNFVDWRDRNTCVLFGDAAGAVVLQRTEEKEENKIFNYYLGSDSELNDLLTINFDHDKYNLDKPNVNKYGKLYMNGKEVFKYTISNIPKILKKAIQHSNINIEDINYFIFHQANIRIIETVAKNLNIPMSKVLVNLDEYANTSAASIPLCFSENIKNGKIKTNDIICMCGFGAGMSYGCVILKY
The assay can be described thus: Percent inhibition of recombinant Plasmodium falciparum beta-Ketoacyl-acyl carrier protein synthase III activity (MBP-pfKASIII) expressed in E. coli cells using [1-14C]acetyl-CoA as radioligand upon incubation at 37 degrees C for 15 minutes with compound dissolved in 2% DMSO at 10 uM; NA = no activity. A digest of the protocol: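 MBP-fused pfKASIII from E. coli BL21(DE3) codon+RIL, amylose-purified, 500 ng per reaction. Buffer: 100 mM NaH2PO4 pH 6.6, with 25 µM E. coli ACP prereduced with 1 mM β-mercaptoethanol (37 °C, 30 min), 1 µg E. coli FabD, 65 µM malonyl-CoA and 45 µM [1-14C]acetyl-CoA. 2% DMSO final; 37 °C, 15 min. Read-out: filter disks, TCA-washed, scintillation-counted.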

Assay [3] deals with Plasmodium falciparum. As to the kind of experiment: In vitro inhibitory concentration against chloroquine-resistant, pyrimethamine-resistant Plasmodium falciparum K1. It counts as functional, organism-based. Particulars: Plasmodium falciparum.
Assay [4] relates to Trypanosoma cruzi. As to the kind of experiment: Inhibitory concentration against Trypanosoma cruzi [Tulahuen strain C2C4] in rat skeletal myoblasts upon incubation at 37 degrees C for 4 days in 5% CO2. It counts as functional, organism-based. The conditions noted are these: Trypanosoma cruzi, 96 h.
The test system of assay [5] is Leishmania donovani. The assay can be described thus: Inhibitory concentration against amastigotes of Leishmania donovani strain MHOM/ET/67/L82 upon incubation at 37 degrees C for 72 hours using alamar blue. Background: The colour change of resazurin is a common sign of viable cells or microbes.

Some results are limits rather than exact numbers.

Regarding `C=CCOC1=C(CCC)C(=O)SC1(C)CCCCCCCCCC` (stereo not given), the IC50 worked out at 14 µM in assay [1], 1 µM in assay [3], 80 µM in assay [4] and 66 µM in assay [5]. In assay [2], the inhibition entry is “No activity”.

`CCCCCCCCCCC1(C)NC(=O)C(C(C)=O)=C1O` (stereo not given): the IC50 came to 7 µM in assay [1], 63 µM in assay [3], 153 µM in assay [4] and 3 µM in assay [5]. Also, in assay [2], the inhibition result is “No activity”.

Turning to `CCCC1=C(O)C(C)(CCCCCCO[Si](C)(C)C(C)(C)C)SC1=O` (stereo not given), the IC50 in assay [1] is 2 µM; in assay [3], 37 µM; in assay [4], 150 µM; in assay [5], 1 µM. The inhibition result in assay [2] was “No activity”.

Regarding `C=CCC1(CCC)C(=O)SC(C)(CCCCCCCCCC)C1=O` (stereo not given), the IC50 in assay [1] is 9 µM; in assay [3], 19 µM; in assay [4], 47 µM; in assay [5], 82 µM. Further, the inhibition result in assay [2] was “No activity”.

Consider `CCCC1=C(O)C(C)(CCCCCCO)SC1=O` (stereo not given), for which the IC50 in assay [1] came to 64 µM; in assay [3] it was 157 µM; in assay [4] it was 64 µM; in assay [5] it was 88 µM. For the same compound, in assay [2], the inhibition result was “No activity”.

In the case of `CCCC1=C(OC)C(C)SC1=O` (stereo not given), the IC50 was determined as 9 µM in assay [1], 45 µM in assay [3], 359 µM in assay [4] and 100 µM in assay [5]. The inhibition result in assay [2] was “No activity”.

In the case of `CCCCCCCCCCC1(C)SC(=O)C(C/C=C(/C)CCC=C(C)C)(CCC)C1=O` (stereo not given), the IC50 in assay [1] was > 200 µM; in assay [3], 77 µM; in assay [4] it was > 66 µM; in assay [5], > 66 µM. Moreover, the inhibition entry in assay [2] is “No activity”.

(Values after ChEMBL document CHEMBL1141084, “Analogues of thiolactomycin as potential antimalarial agents” (J Med Chem, 2005).)
